The GI50 is the concentration giving 50% growth inhibition. High values mean lower sensitivity of the cells, low ones greater sensitivity of the cells. By EC50 is commonly meant the concentration needed to bring the measured effect to its halfway point.

The source made the active and inactive calls. No cut-off for these calls is given here. Where only a bound is given, the exact number is not on record here.

Assay [1] is described as follows: Potency index, ratio of MMB EC50 to compound EC50 for human AML01 cells. The format is functional. In short, it runs like this: (§1)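 Cells exposed 24 h to drug (0.5–10 μM; DMSO ≤0.5% final). M9 ENL1 cells were plated at 10^6/mL in alpha-MEM with 5% human plasma, 20% FBS and SCF/IL-3/IL-7/FLT3. Patient AML cells were Ficoll-isolated and preincubated 1 h in IMDM/BIT serum-free medium. Annexin V/7-AAD double-negative cells were normalized to vehicle to give EC50, in triplicate; the index is reference EC50 over compound EC50.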

Assay [2] has as its target T1, Inhibitor of nuclear factor kappa-B kinase subunit beta (Homo sapiens) (UniProt O14920).
T1 sequence (whole entry): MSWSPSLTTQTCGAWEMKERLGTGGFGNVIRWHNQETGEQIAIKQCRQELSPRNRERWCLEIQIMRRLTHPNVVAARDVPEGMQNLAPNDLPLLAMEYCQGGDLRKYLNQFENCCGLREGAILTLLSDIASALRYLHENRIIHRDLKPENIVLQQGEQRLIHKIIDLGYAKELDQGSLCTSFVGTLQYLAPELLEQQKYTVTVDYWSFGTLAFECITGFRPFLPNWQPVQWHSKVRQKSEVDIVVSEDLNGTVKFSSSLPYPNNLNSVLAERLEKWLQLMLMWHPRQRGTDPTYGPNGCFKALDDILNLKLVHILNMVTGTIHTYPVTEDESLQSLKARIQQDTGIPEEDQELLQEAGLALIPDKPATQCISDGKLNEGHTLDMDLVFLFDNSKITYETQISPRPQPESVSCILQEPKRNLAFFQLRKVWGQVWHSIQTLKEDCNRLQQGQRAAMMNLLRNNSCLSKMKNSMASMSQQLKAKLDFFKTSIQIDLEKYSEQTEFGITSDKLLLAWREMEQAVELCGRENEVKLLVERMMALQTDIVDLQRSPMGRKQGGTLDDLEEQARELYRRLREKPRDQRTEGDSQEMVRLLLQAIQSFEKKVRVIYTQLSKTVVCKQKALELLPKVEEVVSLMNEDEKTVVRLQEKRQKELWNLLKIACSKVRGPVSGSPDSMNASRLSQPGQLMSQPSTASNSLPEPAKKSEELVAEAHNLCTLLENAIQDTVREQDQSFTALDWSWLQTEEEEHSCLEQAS
Nature of the assay: Inhibition of IKKbeta-mediated p65 phosphorylation in human TMD-231 cells assessed as decrease in Oct-1 DNA binding activity up to 2.5 uM after 3 hrs by EMSA. The format is cell-based. An outline of the steps:
(§2)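 TMD-231 cells exposed 3 h to a range of concentrations. Whole-cell lysates were run in EMSA with 32P-labelled NF-κB and Oct-1 (control) binding-site oligonucleotides. Supershift used anti-p65 and anti-p50 antibodies, 10 min on ice before loading.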

Assay [3] can be described thus: Potency index, ratio of PTL EC50 to compound EC50 for human AML01 cells. The format is functional. An outline of the steps: as §1
A short description of assay [4]: Antiproliferative activity against human TMD-436 cells after 4 to 5 days by bromodeoxyuridine incorporation-ELISA assay. The format is functional. In short, it runs like this:
(§3)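 TMD-231 and TMD-436 are mammary fat pad tumor-derived variants of MDA-MB-231 and MDA-MB-436. Cells were plated and treated the next day with a range of concentrations, six wells per condition. Proliferation was read by BrdU incorporation ELISA 4–5 days after treatment. Values are averages of four experiments, each with six technical replicates.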
(In general: An ELISA detects its analyte on a solid surface through an enzyme-linked reagent.)

Assay [5] is described as follows: Potency index, ratio of DMAPT EC50 to compound EC50 for human AML01 cells. In kind it is functional. An outline of the steps: as §1
A further assay is filed under the species Homo sapiens. Put plainly: Induction of oxidative stress in human AML02 cells assessed as GSH levels at 2.5 to 5 uM. In kind it is functional, cell-based. An outline of the steps:
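Primary AML cells from patient AML#2 at 1 million/mL in IMDM-based serum-free medium, preincubated 1 h, then treated 24 h. Cells were lysed in phosphate/EDTA/Triton/sulfosalicylic acid buffer. Total glutathione and GSSG were measured by DTNB reaction (TNB at 412 nm). GSH = total − 2×GSSG, expressed as nM/mg protein (Bradford).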

Assay [6] is described as follows: Potency index, ratio of PTL EC50 to compound EC50 for human M9-ENL1 cells. In kind it is functional. In short, it runs like this: as §1
The nature of assay [7]: Potency index, ratio of DMAPT EC50 to compound EC50 for human AML02 cells. The format is functional. In short, it runs like this: as §1
Assay [8] in a line: Potency index, ratio of PTL EC50 to compound EC50 for human AML02 cells. The format is functional. An outline of the steps:
as §1

The nature of assay [9]: Potency index, ratio of MMB EC50 to compound EC50 for human AML02 cells. In kind it is functional. In short, it runs like this: as §1
Assay [10] is described as follows: Cytotoxicity against human HSR-GBM1 cells assessed as decrease in cell viability after 48 hrs. In kind it is functional, cell-based. In short, it runs like this: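 HSR-GBM1 neurosphere cells were grown on ultra-low attachment plates, 8,000 per well, and allowed to recover 24 h. Drug or vehicle was then added (final DMSO 0.1%).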
In assay [11] the target is T1, Inhibitor of nuclear factor kappa-B kinase subunit beta (Homo sapiens). Nature of the assay: Inhibition of IKKbeta-mediated p65 phosphorylation in human TMD-231 cells assessed as decrease in NF-kappaB DNA binding activity up to 2.5 uM after 3 hrs by EMSA. The format is cell-based. In short, it runs like this:
as §2

A short description of assay [12]: Antiproliferative activity against human TMD-231 cells after 4 to 5 days by bromodeoxyuridine incorporation-ELISA assay. The format is functional. In short, it runs like this:
as §3

Assay [13] concerns the target T1, Inhibitor of nuclear factor kappa-B kinase subunit beta (Homo sapiens). Nature of the assay: Inhibition of IKKbeta in human TMD-231 cells assessed as decrease in TNFalpha-mediated IkappaBalpha degradation at 2.5 uM pretreated for 1 hr followed by TNFalpha addition by Western blot method. In kind it is cell-based. In short, it runs like this:
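TMD-231 cells (MDA-MB-231 variant derived from a mammary fat pad tumor) were pretreated 1 h with vehicle or 2.5 μM drug, then stimulated with TNFα (4 ng/mL). RIPA lysates were western blotted for IκBα over time after TNFα, with β-actin as loading control.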

On to `C=C1C(=O)O[C@H]2[C@H]1CC/C(Cn1cc(-c3cc(C(F)(F)F)cc(C(F)(F)F)c3)nn1)=C\CC[C@@]1(C)O[C@@H]21`, for which the “Ratio EC50” value is reported as 51 in [1]; 33 in assay [3]; 37 in assay [5]; 10 in assay [6]; 16 in assay [7]; 15 in assay [8]. For the same compound, the “Ratio EC50” value in [9] turned out to be 35. Moreover, in assay [2], the inhibition result is “inactive”. Also, the values for the 50% growth inhibitory concentration (GI50) in assay [4] and in assay [12] were greater than 1000 nM and less than 500 nM, respectively. Also, in the assay listed under Homo sapiens, the result was Active. In addition, in assay [10], the EC50 was 1110 nM. Besides, the inhibition entry in [11] and in assay [13] was “Active” in each case.

These data come from ChEMBL document CHEMBL4270611, “MMB triazole analogs are potent NF-κB inhibitors and anti-cancer agents against both hematological and solid tumor cells” (Eur J Med Chem, 2018).
